# Sampled rows, rich in hits. Any-hit rate of the full collection: about 1.9%.
# proKLK7 act: activates the human kallikrein-7 zymogen. P49862. purified proKLK7, EDANS-DABCYL substrate fluorescence; 100% is mature enzyme control, 0% vehicle. actives 0.9% (n = 370,000). activation, % at 7 µM;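 active = activation above the mean of all tested compounds plus 3 SD, computed per campaign excluding outliers beyond control limits, cut at about 13% in these data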
# Target sequence (P49862 whole entry, looked up): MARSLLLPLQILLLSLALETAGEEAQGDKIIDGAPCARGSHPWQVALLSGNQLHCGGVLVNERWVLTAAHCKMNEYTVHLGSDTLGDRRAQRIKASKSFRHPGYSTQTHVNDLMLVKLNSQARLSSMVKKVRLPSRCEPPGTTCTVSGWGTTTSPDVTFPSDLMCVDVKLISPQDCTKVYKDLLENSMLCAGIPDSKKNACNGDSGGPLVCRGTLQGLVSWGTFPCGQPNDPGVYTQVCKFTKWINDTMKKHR
# T cell modulator: T cell immune modulators affecting CD8 T cell-vesicle binding; 2C CD8+ T cell-vesicle binding, flow cytometry; hits give low values; actives 0.068% (n = 330,000); response (vesicle binding), % at 7 µM; AID 2052;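 active = response, share of CD8 T cells binding vesicles, and their 90th percentile fluorescence all below set limits, cut at about 80% in these data, passing the limit was not always enough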;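 also: values below 100% mean blocked vesicle binding to the CD8+ T cells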
#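 material = purified 2C TCR transgenic mouse naive CD8+ T cells | controls = Unloaded micro-vesicles (low), QL9 vesicles with 0.7% DMSO (high) | detection = cytometric PE anti-B7-1 and Alexa647 anti-CD8 signals after 1% paraformaldehyde fixation | incubation = binding step 1.5 h, 37 °C, antibody labelling 20 min, ice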
# CR mimetic SO: lowers age-related superoxide in aged yeast cells. S. cerevisiae aged cells, superoxide DHE fluorescence; hits give low values. superoxide response (% of plate mean), % at 10 µM. actives 0.18% (n = 330,000). AID 2690;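 active = superoxide response under a set limit, about three screen SD below normal, cut at about 65% in these data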;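 also: yeast aged for seven days with compound at 30 °C before DHE staining; 100% = average MFI of all compound-treated wells on the plate with controls excluded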
# MIN6 prolif: induces beta-cell replication in MIN6 cells; MIN6 cells proliferation, ATPlite luminescence, 48 h; cells starved in 0.2% serum; 100% = growth in 10% serum; proliferation, % at 10 µM; actives 0.29% (n = 330,000); AID 2380;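 active = compounds whose signal lies at least 3.5 SD above the mean of all wells on their plate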;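 also: 0% = DMSO-treated cells in low-serum medium and 100% = 10% serum control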
# V-ATPase pH: alters yeast V-ATPase proton transport | S. cerevisiae, pHLuorin cytosolic pH fluorescence | response, % at 10 µM | actives 0.37% (n = 350,000) | AID 504577; in the data active = response mostly above about 7.3%, no sharp cut-off; inactive = mostly below about 5.4%; also: actives read high
# Rce1 inhib: blocks yeast Ras-converting enzyme | Q03530 | yeast membranes, quenched prenylated peptide cleavage fluorescence | calls only | actives 0.27% (n = 290,000);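 active = fall in fluorescence gain of 50% or more versus controls, with final raw signal at or below 3038400; inconclusive = same 50% fall but final raw signal above 3038400; inactive = fall in fluorescence gain under 50%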;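 also: plate controls were neutral control wells for no effect and wells lacking membranes for full effect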
# Target sequence (Q03530 whole entry, looked up): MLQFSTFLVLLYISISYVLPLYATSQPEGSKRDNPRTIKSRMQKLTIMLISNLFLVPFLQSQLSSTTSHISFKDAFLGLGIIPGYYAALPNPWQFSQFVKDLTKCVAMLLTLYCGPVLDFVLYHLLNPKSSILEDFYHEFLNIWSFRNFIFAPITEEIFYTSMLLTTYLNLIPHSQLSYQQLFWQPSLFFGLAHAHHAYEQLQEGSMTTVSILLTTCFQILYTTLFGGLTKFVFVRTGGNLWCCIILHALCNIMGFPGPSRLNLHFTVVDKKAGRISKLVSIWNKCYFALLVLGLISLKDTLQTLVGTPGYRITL
# Numbers without * were called inactive; i = inactive; ? = inconclusive; / = no result given; + = active, no number.
SMILES,proKLK7 act,T cell modulator,CR mimetic SO,MIN6 prolif,V-ATPase pH,Rce1 inhib
COc1ccc([C@@H]2[C@@H]3C(=O)N(C(C)(C)C)C(=O)[C@@H]3[C@]3(C)C(=O)N(c4cccc(Cl)c4)C(=O)N23)cc1,0,875,103,-1,-1,i
CCCCCCSc1cc(-c2nc3cc(C)ccn3c2NCCCC)ccc1OC,-7,457,101,-8,-5,+
CCN(CC)c1ccc2cc(NC(=O)CCC(=O)O)c(=O)oc2c1,78*,337,104,-2,-66,/
CC(C)[C@H](NS(=O)(=O)c1ccccc1F)C(=O)NC1CCCCC1,0,326,115,0,-3,/
Cc1cc(Cl)c(OCCCN2CCCCC2)c(Br)c1,-1,72*,107,0,2,i
O=C(Nc1ccc(Oc2ccccc2)nc1)C1CCCCN1Cc1ccco1 (configuration not stated),0,811,108,-3,-12,i
COc1cc(OC)cc(-c2ncc3ccccn23)c1,-1,269,91,2,0,+
COc1ccc(NC(=O)Nc2c(O)ccc3ccccc23)cc1,-17,39*,105,-4,0,i
COc1ccc(-n2nc(C(=O)NCC(=O)N3CCC(C)CC3)c3ccccc3c2=O)cc1,1,143,89,0,0,+
Cc1nn(-c2ccccc2)c(C)c1CNC(=O)c1ccc(S(=O)(=O)NCc2ccco2)cc1,0,395,102,-3,20*,/
CCCCC1(C)OC(=O)C(=Cc2ccc(-c3ccc(Cl)c(C(=O)O)c3)o2)C(=O)O1 (configuration not stated),0,378,63*,-1,16,i
Cc1cc(C)cc(N(CC(=O)NC2CCC(C)CC2)S(=O)(=O)c2ccc(Br)s2)c1 (configuration not stated),0,/,/,/,/,/
COc1ccc(CNC(=O)C[C@H]2C[C@H](C(=O)N3CCCCC3)[C@@]3(C)c4[nH]c5cc(-c6ccco6)ccc5c4CCN3C2=O)cc1OC,68*,/,98,/,1,/
Cc1ccccc1N1CCN(C2CCCN(C(=O)c3snnc3C)C2)CC1 (configuration not stated),0,104,118,-4,1,i
CC(=O)N1CCC(=NNC(=O)c2cccs2)CC1,0,0.0*,122,0,-1,i
Cc1cc(Cl)c(OCCCSc2nc(C)cc(=O)[nH]2)c(Br)c1,0,74*,116,-5,1,i
COc1ccc(C2CC(c3ccc4ccccc4c3)=NN2C(=O)CNC2CCCCC2)cc1 (configuration not stated),-1,256,92,-6,2,+
COc1ccc(C)cc1NC(=S)N1CC(C)OC(C)C1 (configuration not stated),0,259,102,-1,15*,i
CC(=O)Nc1ccc(S(=O)(=O)Nc2nc3ccccc3nc2Nc2ccccc2)cc1,-1,413,106,-5,4,i
CCCCc1n[nH]c2c1/C(=N/O)CC(C)(C)C2,0,236,101,-2,1,/
CC(/C=C/c1ccc(C)o1)=C\C(=O)O,0,66*,93,-2,4,i
Cc1ccc(-c2csc(C(C#N)=C3CCCC3)n2)cc1,0,367,106,-4,-4,i
Oc1ccc(-c2csc(Nc3ncccn3)n2)c(O)c1,1,288,89,-3,15*,i
O=C(COC(=O)/C=C/c1ccc2ccccc2n1)NNC(=O)c1ccccc1,0,/,/,/,0,/
COc1ccc(Oc2c(C)oc3c(CN4CCOCC4)c(O)ccc3c2=O)cc1,7,512,108,-3,-1,i
SMILES,proKLK7 act,T cell modulator,CR mimetic SO,MIN6 prolif,V-ATPase pH,Rce1 inhib
O=C(Nc1cccc(C(F)(F)F)c1)C1CCCCC1,0,378,111,-2,1,i
COc1ccc(NC(=S)N2CCN(c3ccc4c(c3)C3CCN(C(=O)OCc5ccccc5)C4C3)CC2)c(OC)c1 (configuration not stated),0,/,/,/,/,/
C[C@]12CC[C@@H]3c4ccc(O)cc4CC[C@H]3[C@@H]1CCC2=O,1,348,91,3,93*,i
C/C(=N\NC(=O)c1ccc(Cn2cc(Br)cn2)o1)c1ccc(NC(=O)c2ccoc2C)cc1,1,/,/,1,-4,i
CCOC(=O)N(C)c1c(CC)nc2c(OCCOc3ccccc3)cccn12,0,/,/,/,/,/
CCCN(CC1CC1)C(=O)c1oc(=O)c2ccccc2c1-c1ccc(C)cc1,0,/,/,/,/,/
COc1nc(Nc2ccc(C(C)C)cc2)nc(OC)n1,0,0.0*,116,-4,1,i
CCCCN(C)C1=CC2=CC(=C(C#N)C#N)CCC2CC1 (configuration not stated),5,576,112,-3,291*,i
CC1(c2nnc(-c3cccc(Cl)c3)o2)CC(c2cccc(F)c2)=NO1 (configuration not stated),0,/,/,0,-14,+
Cc1cccn2c(=O)c3cc(C(=O)NCc4ccco4)c(=N)n(CCc4ccccc4)c3nc12,18*,0,82,-5,-4,/
O=C1C=CC(=O)N1c1ccc(-c2nc3ccccc3o2)cc1,/,/,/,/,20*,/
O=C(Nc1nc(-c2ccccn2)cs1)c1ccc([N+](=O)[O-])o1,0,88,91,-5,5,+
C=CCn1c(OCc2ccccc2)n[nH]c1=S,0,230,89,-2,-1,i
O=C(NCC1COc2ccccc2O1)c1ccc(NC(=O)C(Cl)Cl)cc1 (configuration not stated),0,/,/,/,/,/
O=C(COc1ccccc1CNC[C@H]1O[C@@H](n2ccc(=O)[nH]c2=O)[C@H](O)[C@@H]1O)N1CCCCC1,0,/,/,/,/,/
CCOc1cccc(-c2c(C(=O)N/N=C/c3c(F)cccc3Cl)nnn2-c2nonc2N)c1,0,541,126,4,-1,+
O=c1cc(N=Nc2ccc(Cl)cc2)[nH]c(=O)[nH]1,0,78,77,/,13*,i
Oc1ccc(-c2cn3cc(C(F)(F)F)ccc3n2)cc1,2,71,113,-3,2,+
O=C(NCCCc1ccccc1)c1cnc2n(c1=O)CCS2,0,431,105,-2,0,i
